Holding throughout (format): functional, cell-based, Homo sapiens
The subject of experiment [1] is 41M. Kind of experiment: In vitro antitumor activity against 41M cell line. In short, it runs like this:
(§1)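 Human ovarian carcinoma monolayers were grown in DMEM with 10% FCS, insulin and hydrocortisone under 10% CO2. Cells were seeded at 5 × 10^3–1 × 10^4 per well and left to attach overnight. Drugs were freshly dissolved in 0.9% saline (1 mM or 500 μM stocks) and added to quadruplicate wells for 96 h. Cell mass was read by SRB staining. IC50 values are means of at least two experiments.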

In experiment [2] the test system is 41M. Nature of the experiment: In vitro antitumor activity against 41McisR cell line. A digest of the protocol: as §1
The subject of experiment [3] is A2780. Nature of the experiment: In vitro antitumor activity against A2780cisR cell line. In short, it runs like this:
as §1

In experiment [4] the test system is A2780. Nature of the experiment: In vitro antitumor activity against A2780 cell line. A digest of the protocol: as §1
Experiment [5] has as its system CH1. Kind of experiment: In vitro antitumor activity against CH1cisR cell line. A digest of the protocol:
as §1

Experiment [6] deals with CH1. Nature of the experiment: In vitro antitumor activity against CH1 cell line. A digest of the protocol: as §1
Another experiment concerns SK-OV-3. Nature of the experiment: In vitro antitumor activity against SK-OV-3 cell line. In short, it runs like this: as §1

A value given as a limit tells only on which side of the number the result lay.

Here are results for eleven substances from ChEMBL document CHEMBL1128497, “Synthesis and in vitro and in vivo antitumor activity of a series of trans platinum antitumor complexes” (J Med Chem, 1995).

One may read the IC50 as the concentration that gives 50% inhibition.

Turning to “Trans-Amminedichloro hexylamine platinium (II)”, the IC50 turned out to be 4.5 µM with 41M [1]; 4.1 µM in the experiment with 41M [2]; 4.8 µM in the experiment on A2780 [3]; 2.3 µM in the experiment with A2780 [4]; 4.4 µM in the experiment with CH1 [5]; 4 µM with CH1 [6]. In addition, 7.1 µM corresponded to half-maximal inhibition in the experiment on SK-OV-3 (IC50).
As for “trans-a-Ammine-b,d-dichloro-c,e-dihydroxy-f-(diethylamine)-platinium (IV)”, the IC50 is 1.8 µM in the experiment on 41M [1]; 0.76 µM in the experiment on 41M [2]; 11.6 µM in the experiment with A2780 [3]; 1.9 µM with A2780 [4]; 4.5 µM in the experiment with CH1 [5]; 3.3 µM in the experiment with CH1 [6]. The substance also had an IC50 with SK-OV-3 of 12.1 µM.
Regarding “trans-Amminedichloro(quinuclidine)platinium (II)”, the IC50 was more than 50 µM in the experiment with 41M [1]; more than 50 µM in the experiment with 41M [2]; more than 50 µM in the experiment with A2780 [3]; 26 µM in the experiment on A2780 [4]; more than 50 µM in the experiment with CH1 [5]; more than 50 µM in the experiment with CH1 [6]. The substance also had an IC50 in the experiment with SK-OV-3 of more than 50 µM.
Consider “trans-a-ammine-b,d-dichloro-f-(cyclohexylamine)-c,e-bis-(ethylcarbamato)platinium (IV)”, for which the half-inhibitory concentration (IC50) in the experiment with 41M [1] amounted to 6.2 µM; in the experiment with 41M [2], 4.3 µM; with A2780 [3] it was 10.6 µM; with A2780 [4], 3.2 µM; in the experiment with CH1 [5], 5.6 µM; with CH1 [6], 4.6 µM. Also, the midpoint of inhibition with SK-OV-3, the IC50, lay at 19 µM.
As for “trans-(1-Aminoadamantane)Amminedichloro-platinium (II)”, the IC50 was 0.49 µM with 41M [1]; 1.2 µM in the experiment with 41M [2]; 1.4 µM in the experiment on A2780 [3]; 0.4 µM with A2780 [4]; 0.43 µM in the experiment with CH1 [5]; 0.21 µM in the experiment with CH1 [6]. In the experiment on SK-OV-3, this substance had an IC50 of 1.5 µM.
As for “Trans-Amminedichloro(diethylamine)platinium (II)”, the IC50 in the experiment with 41M [1], in the experiment on 41M [2], in the experiment on A2780 [3], in the experiment with A2780 [4], with CH1 [5] and in the experiment on CH1 [6] was more than 50 µM each time. Also, the IC50 in the experiment on SK-OV-3 is more than 50 µM.
Regarding “trans-Amminetetrachloro(quinuclidine)-platinium (IV)”, the IC50 in the experiment on 41M [1] was 16.5 µM; in the experiment with 41M [2], 16 µM; in the experiment with A2780 [3], 16 µM; in the experiment on A2780 [4] it was 14 µM; in the experiment with CH1 [5], 15.5 µM; with CH1 [6], 15.5 µM. For the same substance, it took 29 µM to reach half-maximal inhibition with SK-OV-3 (IC50).
On to “trans-Amminedibromo (cyclohexylamine)-platinium (II)”, for which the IC50 with 41M [1] was 4 µM; with 41M [2], 3.2 µM; with A2780 [3], 5.4 µM; in the experiment on A2780 [4], 1.9 µM; in the experiment on CH1 [5] it was 5 µM; in the experiment on CH1 [6], 4 µM. In addition, the IC50 in the experiment on SK-OV-3 was found to be 11.5 µM.
Consider “Trans-Amminedichloro(cycloheptylamine)platinium (II)”, for which the IC50 in the experiment on 41M [1] was found to be 2.4 µM; in the experiment with 41M [2] it was 1.7 µM; with A2780 [3], 4.6 µM; in the experiment with A2780 [4] it was 1.3 µM; with CH1 [5] it was 4.7 µM; in the experiment with CH1 [6], 4.3 µM. In the experiment on SK-OV-3, this substance gave an IC50 of 10 µM.
Regarding “trans-a-Ammine-b,d-dichloro-c,e-dihydroxo-f-(quinuclidine)-platinium (IV)”, the IC50 in the experiment with 41M [1] amounted to 14.4 µM; with 41M [2], 9.5 µM; in the experiment on A2780 [3], 16 µM; in the experiment with A2780 [4] it was 3.2 µM; in the experiment on CH1 [5] it was 14.3 µM; in the experiment with CH1 [6], 10.2 µM. Also, the IC50 in the experiment with SK-OV-3 is 27 µM.
Regarding “trans-a-Ammine-b,d-dichloro-c,e-dihydrooxy-f-(ethylamine)-platinium (IV)”, the IC50 in the experiment on 41M [1] turned out to be 9.4 µM; in the experiment with 41M [2], 13.3 µM; in the experiment with A2780 [3] it was 26.5 µM; in the experiment on A2780 [4], 4.5 µM; with CH1 [5] it was 14 µM; with CH1 [6] it was 10.3 µM. This substance also registered an IC50 in the experiment with SK-OV-3 of 45 µM.
